ChEMBL document CHEMBL1671697, “Lipophilic bisphosphonates are potent inhibitors of Plasmodium liver-stage growth” (Antimicrob Agents Chemother, 2010)
“And” between values parts separate entries of the source, which are not always exact repeats. Equal values may be shown once. The source made the active and inactive calls. No cut-off for these calls is given here.

Experiments:
Plasmodium falciparum [1] = assay: Antiplasmodial activity against chloroquine-sensitive Plasmodium falciparum 3D7 assessed as suppression of parasitemia by microscopic analysis
[2] = Inhibition of Plasmodium vivax FPPS
Plasmodium berghei [3] = assay: Antimalarial activity against Plasmodium berghei NK65 infected in human HepG2 cells after 48 hrs by RT-PCR; assay type: functional, organism-based; conditions: NK65, HepG2, 48 h
Summary of the method: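 P. berghei NK65 sporozoites (10,000 per well) added to human HepG2 monolayers seeded the day before, in DMEM with 10% FBS, with compound diluted in PBS; 37°C, 5% CO2, 48 h. Medium and compound were renewed at 24 h. Parasite 18S rRNA copies were quantified by real-time PCR against a plasmid standard and expressed relative to untreated control. IC50 was obtained by nonlinear regression.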

[4] = Partition coefficient, log P of the compound; assay type: physicochemical; conditions: octanol/water
[5] = Cytotoxicity against human HepG2 cells after 22 hrs; assay type: cell-based; conditions: read-out: TC50
Summary of the method: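 HepG2 cells were seeded at 70% confluence the day before treatment, then exposed to a range of inhibitor concentrations for 22 h at 37°C, 5% CO2. CellTiter One reagent was then added for 2 h more, and OD495 was read. IC50 (TC50) was fit by nonlinear regression of percent viable cells against concentration.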

Plasmodium falciparum [6] = assay: Antiplasmodial activity against chloroquine-resistant Plasmodium falciparum W2mef assessed as suppression of parasitemia by microscopic analysis
Plasmodium berghei [7] = assay: (§1) Antiplasmodial activity against 3000 Plasmodium berghei NK65 liver stage sporozoites infected in 12 wk old C57BL/6 mouse assessed as delay in prepatent period at 2 mg/kg, ip administered once daily via a regimen of day 2, 1 pre-infection, on the day of infection followed by day 1 and 2 postinfection for 5 days by microscopic analysis; assay type: functional; conditions: route intraperitoneal
Summary of the method: (§2)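 Mice were given compound i.p. once daily from 2 days before to 2 days after sporozoite challenge (5 doses). Challenge was 3,000 infectious P. berghei sporozoites. Parasitemia was followed by blood smear until 3–5%, then mice were sacrificed. Complete protection means no blood-stage parasites in smears; observation lasted 28 days.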

[8] = Inhibition of Plasmodium vivax GGPPS
Plasmodium berghei [9] = assay: (§3) Antiplasmodial activity against Plasmodium berghei NK65 infected in 12 wk old C57BL/6 mouse assessed as prepatent period at 2 mg/kg, ip administered once daily via a regimen of day 2, 1 pre-infection, on the day of infection followed by day 1 and 2 postinfection for 5 days by microscopic analysis; assay type: functional; conditions: route intraperitoneal
Plasmodium berghei [10] = assay: (§4) Antiplasmodial activity against Plasmodium berghei NK65 infected in 12 wk old BALB/c mouse assessed as prepatent period at 5 mg/kg, ip administered once daily via a regimen of day 2, 1 pre-infection, on the day of infection followed by day 1 and 2 postinfection […] by microscopic analysis; assay type: functional; conditions: route intraperitoneal
Plasmodium berghei [11] = assay: as §1, with “at 1.5” for “at 2”; assay type: functional; conditions: route intraperitoneal; summary of the method: as §2
Plasmodium berghei [12] = assay: Antiplasmodial activity against Plasmodium berghei NK65 infected in 12 wk old C57BL/6 mouse assessed as prepatent period at 0.5 mg/kg, ip administered once daily via a regimen of day 2, 1 pre-infection, on the day of infection followed by day 1 postinfection for 4 days by microscopic analysis; assay type: functional; conditions: route intraperitoneal
Plasmodium berghei [13] = assay: Antiplasmodial activity against Plasmodium berghei NK65 infected in C57BL/6 mouse assessed as completed protection of mouse, ip administered once daily via a regimen of day 2, 1 pre-infection, on day of infection followed by a regimen of day 1 and 2 post infection for 5 days measured after 28 days; assay type: functional, organism-based; summary of the method: as §2
Plasmodium berghei [14] = assay: (§5) Antiplasmodial activity against Plasmodium berghei NK65 infected in 12 wk old C57BL/6 mouse assessed as prepatent period at 1.5 mg/kg, ip administered once daily via a regimen of day 2, 1 pre-infection, on the day of infection followed by day 1 and 2 postinfection for 5 days by microscopic analysis; assay type: functional; conditions: route intraperitoneal
Plasmodium berghei [15] = assay: as §5, with “against 5 X 10^6 blood stream” for “against”; assay type: functional; conditions: route intraperitoneal
Summary of the method: (§6)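 Mice, five per group, were dosed i.p. daily for 5 days and challenged on day 0 with 5 × 10^6 blood-stage P. berghei parasites. Parasitemia was monitored by blood smear, and the delay in prepatent period was recorded.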

Plasmodium berghei [16] = assay: as §5, with “against 5 X 10^6 blood stream” for “against”, “parasitemia” for “prepatent period”; assay type: functional; conditions: route intraperitoneal; summary of the method: as §6
Plasmodium berghei [17] = assay: as §5, with “activity against 5 X 10^6 blood stream Plasmodium berghei” for “activity against Plasmodium berghei”, “assessed as delay in prepatent period” for “assessed as prepatent period”; assay type: functional; conditions: route intraperitoneal; summary of the method: as §6
Plasmodium berghei [18] = assay: as §3, with “at 0.8” for “at 2”, “day 1, 2” for “day 1”, “and 3 days” for “and 2”, “[…]” for “for 5”; assay type: functional; conditions: route intraperitoneal
Plasmodium berghei [19] = assay: as §1, with “at 0.8” for “at 2”; assay type: functional; conditions: route intraperitoneal; summary of the method: as §2
Plasmodium berghei [20] = assay: Antiplasmodial activity against Plasmodium berghei NK65 infected in 12 wk old BALB/c mouse assessed as prepatent period at 5 mg/kg, ip administered once daily on the day of infection followed by day 1 postinfection for 2 days by microscopic analysis; assay type: functional; conditions: route intraperitoneal
Plasmodium berghei [21] = assay: Antiplasmodial activity against Plasmodium berghei NK65 infected in 12 wk old BALB/c mouse assessed as prepatent period at 20 mg/kg, ip administered once daily via regimen of 1 preinfection, on day of infection followed by regimen of 1 day post infection for 3 days by microscopic analysis; assay type: functional; conditions: route intraperitoneal
Plasmodium berghei [22] = assay: as §3, with “against 5 X 10^6 blood stream” for “against”, “at 20” for “at 2”; assay type: functional; conditions: route intraperitoneal; summary of the method: as §6
Plasmodium berghei [23] = assay: Antiplasmodial activity against Plasmodium berghei NK65 infected in 12 wk old BALB/c mouse assessed as prepatent period at 17 mg/kg, ip administered once daily on the day of infection followed by day 1 postinfection for 2 days by microscopic analysis; assay type: functional; conditions: route intraperitoneal
Plasmodium berghei [24] = assay: as §3, with “against 5 X 10^6 blood stream” for “against”, “as parasitemia” for “as prepatent period”, “at 20” for “at 2”; assay type: functional; conditions: route intraperitoneal; summary of the method: as §6
Plasmodium berghei [25] = assay: as §3, with “in 8” for “in 12”, “at 20” for “at 2”, “day” for “day 2,”, “day 1, 2” for “day 1”, “and 3 days” for “and 2”, “[…]” for “for 5”; assay type: functional; conditions: route intraperitoneal
Plasmodium berghei [26] = assay: Antiplasmodial activity against Plasmodium berghei NK65 infected in 12 wk old C57BL/6 mouse assessed as prepatent period at 20 mg/kg, ip administered once daily via a regimen of day 1 pre-infection, on the day of infection followed by day 1 postinfection for 3 days by microscopic analysis; assay type: functional; conditions: route intraperitoneal
Plasmodium berghei [27] = assay: Antiplasmodial activity against Plasmodium berghei NK65 infected in 12 wk old C57BL/6 mouse assessed as prepatent period at 10 mg/kg, ip administered once daily via a regimen of day 2, 1 days pre-infection, on the day of infection followed by day 1 postinfection for 4 days by microscopic analysis; assay type: functional, organism-based; design: dose 10 mg/kg
Plasmodium berghei [28] = assay: as §4, with “period assessed as complete suppression of parasitemia” for “period”, “at 20” for “at 5”; assay type: functional; conditions: route intraperitoneal
Plasmodium berghei [29] = assay: Antiplasmodial activity against 5 X 10^6 blood stream Plasmodium berghei NK65 infected in 12 wk old C57BL/6 mouse assessed as delay in prepatent period at 20 mg/kg, ip administered once daily via a regimen of day 2, 1 pre-infection, on the day of infection followed by day 1 and 2 postinfection for 5 days by microscopic analysis; assay type: functional; conditions: route intraperitoneal; summary of the method: as §6
Plasmodium berghei [30] = assay: Antiplasmodial activity against Plasmodium berghei NK65 infected in 8 wk old C57BL/6 mouse assessed as prepatent period at 20 mg/kg, ip administered once daily via regimen of […], on the day of infection followed by day 1 postinfection for 4 days by microscopic analysis; assay type: functional; conditions: route intraperitoneal
Plasmodium berghei [31] = assay: Antiplasmodial activity against Plasmodium berghei NK65 infected in 12 wk old C57BL/6 mouse assessed as prepatent period at 10 mg/kg, ip administered once daily via a regimen of day 1 pre-infection, on the day of infection followed by day 1 postinfection for 3 days by microscopic analysis; assay type: functional, organism-based; design: dose 10 mg/kg
Plasmodium berghei [32] = assay: as §1, with “at 20” for “at 2”; assay type: functional; conditions: route intraperitoneal; summary of the method: as §2
Plasmodium berghei [33] = assay: Antiplasmodial activity against Plasmodium berghei NK65 infected in 14 wk old C57BL/6 mouse assessed as prepatent period at 5 mg/kg, ip administered once daily via a regimen of day 2, 1 pre-infection, on the day of infection followed by day 1 and 2 postinfection […] by microscopic analysis; assay type: functional, organism-based; design: dose 5 mg/kg
Plasmodium berghei [34] = assay: Antiplasmodial activity against Plasmodium berghei NK65 infected in 12 wk old C57BL/6 mouse assessed as prepatent period at 5 mg/kg, ip administered once daily via a regimen of day 2, 1 pre-infection, on the day of infection followed by day 1 and 2 postinfection for 5 days by microscopic analysis; assay type: functional; conditions: route intraperitoneal
Plasmodium berghei [35] = assay: as §1, with “at 5” for “at 2”; assay type: functional; conditions: route intraperitoneal; summary of the method: as §2

SMILES | IC50 (Plasmodium falciparum [1]) | IC50 [2] | Ki [2] | IC50 (Plasmodium berghei [3]) | CC50 at 22 h [5] | IC50 (Plasmodium falciparum [6]) | IC50 [8] | Ki [8] | further results
CCCCCCCCCCN(C)CC(P(=O)(O)O)P(=O)(O)O | 0.45 µM | 1.5 µM | 0.043 µM | 8 µM | 1000 µM | 2.2 µM | 0.7 µM | 0.016 µM | logP ([4]; read-out: logP): -3.4; Activity (Plasmodium berghei [7]): 5 days; Activity (Plasmodium berghei [9]): 9 days
NCCC(O)(P(=O)(O)O)P(=O)(O)O [PAMIDRONIC ACID] |  |  |  | > 200 µM |  |  |  |  | 
CC[C@H](C)C(=O)O[C@H]1C[C@H](O)C=C2C=C[C@H](C)[C@H](CC[C@@H](O)C[C@@H](O)CC(=O)O)[C@H]21 [PRAVASTATIN SODIUM] |  |  |  | > 200 µM |  |  |  |  | 
CCCCCCCCCCOc1ccc[n+](CC(P(=O)([O-])O)P(=O)(O)O)c1 (configuration not stated) | 0.67 µM | 1.5 µM | 0.043 µM | 10 µM | 2000 µM | 0.59 µM | 0.56 µM | 0.013 µM | Activity (Plasmodium berghei [10]): >28 days; Activity (Plasmodium berghei [11]): >28 days; Activity (Plasmodium berghei [12]): 3 days; logP ([4]; read-out: logP): -1.2; Activity (Plasmodium berghei [13]): Active; Activity (Plasmodium berghei [14]): >28 days; Activity (Plasmodium berghei [15]): 5 days; Activity (Plasmodium berghei [16]): 0.01%; Activity (Plasmodium berghei [17]): 4 days
CCCCCCCCN(C)CC(P(=O)(O)O)P(=O)(O)O | 0.65 µM | 1.5 µM | 0.043 µM | 8.8 µM | 1000 µM | 2 µM | 0.63 µM | 0.015 µM | Activity (Plasmodium berghei [18]): 7 days; logP [4]: -4.1; Activity (Plasmodium berghei [19]): 3 days
O=P(O)(O)C(O)(Cc1cccnc1)P(=O)(O)O [RISEDRONIC ACID] | 1.2 µM | 1.7 µM | 0.048 µM | 16 µM | 13000 µM | 1.4 µM | 1.1 µM | 0.024 µM | Activity (Plasmodium berghei [20]): 0.5 days; Activity (Plasmodium berghei [21]): 0.5 days; Activity (Plasmodium berghei [22]): 2 days; Activity (Plasmodium berghei [23]): 1 days; Activity (Plasmodium berghei [24]): 0.09%; logP [4]: -5.5; Activity (Plasmodium berghei [25]): 6 days; Activity (Plasmodium berghei [26]): 2.5 days; Activity (Plasmodium berghei [27]): inactive; Activity (Plasmodium berghei [28]): 8 days and 3 days; Activity (Plasmodium berghei [29]): 1 days; Activity (Plasmodium berghei [30]): 4 days; Activity (Plasmodium berghei [31]): inactive; Activity (Plasmodium berghei [32]): 4 days
COC(=O)[C@H](CC(C)C)NC(=O)c1ccc(NC[C@@H](N)CS)cc1-c1cccc2ccccc12 |  |  |  | 30 µM |  |  |  |  | Activity (Plasmodium berghei [33]): inactive; Activity (Plasmodium berghei [34]): 4 days; Activity (Plasmodium berghei [35]): 0 days
